Assay results: ChEMBL document CHEMBL1132994, “Synthesis and anticonvulsant and neurotoxic properties of substituted N-phenyl derivatives of the phthalimide pharmacophore” (J Med Chem, 2000)
Calls of active or inactive are those of the source. The rule behind the calls is not given here.

What was measured:
Mus musculus [1] = assay: Anticonvulsant activity in mice through seizures induced by maximal electroshock (MES) tests after ip administration at a concentration of 300 mg/kg after 4 hours; Inactive; format: functional, organism-based; parameters: dose 300 mg/kg
Mus musculus [2] = assay: Anticonvulsant activity in mice through seizures induced by sc pentylenetetrazole (intraperitoneal administration at a concentration of 300 mg/kg after 30 min; Inactive; format: functional, organism-based; parameters: dose 300 mg/kg
Mus musculus [3] = assay: Neurotoxicity by rotarod test after intraperitoneal administration at a concentration of 300 mg/kg after 4 hours.; Inactive; format: functional, organism-based; parameters: dose 300 mg/kg
Mus musculus [4] = assay: Anticonvulsant activity in mice through seizures induced by sc pentylenetetrazole (intraperitoneal administration at a concentration of 300 mg/kg after 4 hours; Inactive; format: functional, organism-based; parameters: dose 300 mg/kg
Mus musculus [5] = assay: Neurotoxicity by rotarod test after intraperitoneal administration at a concentration of 300 mg/kg after 30 minutes.; active; format: functional, organism-based; parameters: dose 300 mg/kg
Mus musculus [6] = assay: Neurotoxicity by rotarod test after intraperitoneal administration at a concentration of 300 mg/kg after 30 minutes; Inactive; format: functional, organism-based; parameters: dose 300 mg/kg
Mus musculus [7] = assay: Neurotoxicity determined by rotarod test after intraperitoneal administration at a concentration of 300 mg/kg after 4 hours; Inactive; format: functional, organism-based; parameters: dose 300 mg/kg
Mus musculus [8] = assay: Anticonvulsant activity in mice through seizures induced by maximal electroshock (MES) tests after ip administration at a concentration of 100 mg/kg after 30 min; Inactive; format: functional, organism-based; parameters: dose 100 mg/kg
Mus musculus [9] = assay: Neurotoxicity by rotarod test after intraperitoneal administration at a concentration of 300 mg/kg after 30 minutes; Active; format: functional, organism-based; parameters: dose 300 mg/kg
Mus musculus [10] = assay: Anticonvulsant activity in mice through seizures induced by maximal electroshock (MES) tests after ip administration at a concentration of 100 mg/kg after 30 min; Active; format: functional, organism-based; parameters: dose 100 mg/kg
Mus musculus [11] = assay: Anticonvulsant activity in mice through seizures induced by subcutaneous pentylenetetrazole (scPTZ) tests after ip administration at a concentration of 300 mg/kg after 30 min; Inactive; format: functional, organism-based; parameters: dose 300 mg/kg
Mus musculus [12] = assay: Neurotoxicity by rotarod test after intraperitoneal administration at a concentration of 300 mg/kg after 4 hours; Active; format: functional, organism-based; parameters: dose 300 mg/kg
Mus musculus [13] = assay: Anticonvulsant activity in mice through seizures induced by maximal electroshock (MES) tests after ip administration at a concentration of 300 mg/kg after 4 hours; Active; format: functional, organism-based; parameters: dose 300 mg/kg
Rattus norvegicus [14] = assay: Anticonvulsant activity in rats through seizures induced by maximal electroshock (MES) tests by oral administration of drug at a concentration of 30 mg/kg after 15 minutes; No activity; format: functional, organism-based; parameters: dose 30 mg/kg
Summary of the method: (§1)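 Rats given a single oral dose of 30 or 50 mg/kg, depending on compound; MES protection scored at 15, 30, 60, 120 and 240 min. Activity graded by fraction of animals protected (0-25%, 25-50%, 50-75%, 75-100%); neurotoxicity monitored at the same time points.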

Rattus norvegicus [15] = assay: Anticonvulsant activity in rats through seizures induced by maximal electroshock (MES) tests after oral administration at a concentration of 30 mg/kg after 1 hour.; format: functional; summary of the method: as §1
Rattus norvegicus [16] = assay: Anticonvulsant activity was measured in rats through seizures induced by maximal electroshock (MES) tests by oral administration of drug at a concentration of 30 mg/kg after 2 hours.; format: functional; summary of the method: as §1
Rattus norvegicus [17] = assay: Anticonvulsant activity was measured in rats through seizures induced by maximal electroshock (MES) tests by oral administration of drug after 4 hours.; format: functional; summary of the method: as §1
Mus musculus [18] = assay: Anticonvulsant activity in mice through seizures induced by subcutaneous pentylenetetrazole (scPTZ) tests after ip administration at a concentration of 300 mg/kg after 4 hours; Inactive; format: functional, organism-based; parameters: dose 300 mg/kg
Rattus norvegicus [19] = assay: Anticonvulsant activity in rats through seizures induced by maximal electroshock (MES) tests by oral administration of drug at a concentration of 30 mg/kg after 30 minutes; format: functional; summary of the method: as §1
Mus musculus [20] = assay: Neurotoxicity by rotarod test after ip administration at a concentration of 300 mg/kg after 30 minutes; Active; format: functional, organism-based; parameters: dose 300 mg/kg
Rattus norvegicus [21] = assay: (§2) Toxicity screening in rats dosed orally with the compound; No toxicity; format: functional, organism-based
Summary of the method: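 Rats given a single oral dose of 30 or 50 mg/kg, depending on compound. Minimal neurotoxicity was scored at 15, 30, 60, 120 and 240 min after dosing, alongside the MES test. Scores are graded by the percentage of animals affected.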

Mus musculus [22] = assay: Anticonvulsant activity in mice through seizures induced by subcutaneous pentylenetetrazole (scPTZ) test after ip administration at a concentration of 300 mg/kg after 30 min; Inactive; format: functional, organism-based; parameters: dose 300 mg/kg
Mus musculus [23] = assay: Anticonvulsant activity in mice through seizures induced by maximal electroshock (MES) tests after ip administration at a concentration of 100 mg/kg after 30 min; active; format: functional, organism-based; parameters: dose 100 mg/kg
Mus musculus [24] = assay: Anticonvulsant activity in mice through seizures induced by subcutaneous pentylenetetrazole (scPTZ) tests after ip administration at a concentration of 300 mg/kg after 30 min; active; format: functional, organism-based; parameters: dose 300 mg/kg
Mus musculus [25] = assay: Anticonvulsant activity in mice through seizures induced by sc pentylenetetrazole (intraperitoneal administration at a concentration of 300 mg/kg after 4 hours; active; format: functional, organism-based; parameters: dose 300 mg/kg
Rattus norvegicus [26] = assay: Anticonvulsant activity was measured in rats through seizures induced by maximal electroshock (MES) tests by oral administration of drug after 1 hour.; format: functional; summary of the method: as §1
Rattus norvegicus [27] = assay: Effective dose required to assure anticonvulsant protection in 50% of rats dosed orally by scPTZ test.; format: functional; settings: po
Summary of the method: (§3)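 Rats dosed orally; ED50 is the dose giving anticonvulsant protection in 50% of animals in the MES or scPtz test. TD50 is the minimal neurotoxic dose in 50% of animals. Time to peak effect was also determined.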

Rattus norvegicus [28] = assay: as §2; format: organism-based; settings: in vivo, po
Rattus norvegicus [29] = assay: Anticonvulsant activity was measured in rats through seizures induced by maximal electroshock (MES) tests by oral administration of drug after 2 hours.; format: functional; summary of the method: as §1
Rattus norvegicus [30] = assay: Effective dose required to assure anticonvulsant protection in 50% of rats dosed orally by MES test.; format: functional; settings: po; summary of the method: as §3
Rattus norvegicus [31] = assay: Anticonvulsant activity was measured in rats through seizures induced by maximal electroshock (MES) tests by oral administration of drug after 15 minutes; No activity; format: functional, organism-based; summary of the method: as §1
[32] = dose eliciting minimal neurological toxicity in 50% of animals.; format: organism-based; settings: rat, in vivo

| SMILES | Activity (Mus musculus [1]) | Activity (Mus musculus [2]) | Activity (Mus musculus [4]) | Activity (Mus musculus [6]) | Activity (Mus musculus [7]) | Activity (Mus musculus [8]) | Activity (Mus musculus [10]) | Activity (Mus musculus [11]) | Activity (Mus musculus [13]) | Activity (Mus musculus [18]) | other results |
| --- | --- | --- | --- | --- | --- | --- | --- | --- | --- | --- | --- |
| COC(=O)c1ccccc1N1C(=O)c2ccccc2C1=O | inactive | inactive | inactive |  |  |  |  |  |  |  | Activity (Mus musculus [3]): inactive; Activity (Mus musculus [5]): Active |
| Cc1c(N2C(=O)c3ccccc3C2=O)cccc1[N+](=O)[O-] | inactive | inactive | inactive | inactive | inactive | inactive |  |  |  |  |  |
| Cc1cc(N)ccc1N1C(=O)c2ccccc2C1=O |  |  | inactive |  |  |  | Active | inactive | Active |  | Activity (Mus musculus [9]): Active; Activity (Mus musculus [12]): Active |
| Nc1ccc(N2C(=O)c3ccccc3C2=O)cc1 | inactive |  |  |  | inactive |  | Active |  |  | inactive | Activity in animals (Rattus norvegicus [14]): No activity; Activity in animals (Rattus norvegicus [15]): 75%; Activity in animals (Rattus norvegicus [16]): 50%; Activity in animals (Rattus norvegicus [17]): 25%; Activity in animals (Rattus norvegicus [19]): 25%; Activity (Mus musculus [20]): Active; Toxicity (Rattus norvegicus [21]): Not toxic; Activity (Mus musculus [22]): inactive |
| COc1ccc(N2C(=O)c3ccccc3C2=O)c(C)c1 | inactive |  |  | inactive | inactive |  |  |  |  |  | Activity (Mus musculus [23]): Active; Activity (Mus musculus [24]): Active; Activity (Mus musculus [25]): Active |
| Cc1ccc(N)cc1N1C(=O)c2ccccc2C1=O | inactive | inactive |  | inactive | inactive |  | Active |  |  | inactive |  |
| Cc1cc([N+](=O)[O-])ccc1N1C(=O)c2ccccc2C1=O |  |  | inactive | inactive | inactive | inactive |  | inactive | Active |  |  |
| Cc1cccc(N)c1N1C(=O)c2ccccc2C1=O |  |  |  |  | inactive |  | Active | inactive | Active | inactive | Activity in animals (Rattus norvegicus [26]): 75%; ED50 (Rattus norvegicus [27]): > 250 mg/kg; Activity in animals (Rattus norvegicus [17]): 25%; Activity (Mus musculus [9]): Active; Toxicity (Rattus norvegicus [28]): No toxicity; Activity in animals (Rattus norvegicus [29]): 25%; ED50 (Rattus norvegicus [30]): 28.3 mg/kg; Activity in animals (Rattus norvegicus [31]): No activity; TD50 [32]: > 500 mg/kg |
| Cc1c(C(=O)O)cccc1N1C(=O)c2ccccc2C1=O | inactive |  |  | inactive | inactive | inactive |  | inactive |  | inactive |  |
